In the library only some 5.8% were active in any assay of this set; here they are far more common.
GASC1 inh = inhibitors of human demethylase GASC-1 KDM4C. Q9H3R0. GST-KDM4C 2-372, H3K9me3 peptide, LANCE TR-FRET. inhibition, % at 12.5 µM. 96,000 tested, 0.15% active. AID 720574;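 active = mean replicate inhibition above about 25%, with at least 55% of replicates also reaching it, limit read from the data, passing the limit was not always enough; inconclusive = only one of those two conditions met; inactive = neither condition met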
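System – N-terminal GST-fused human GASC-1 (KDM4C) fragment, residues 2-372 · Input – enzyme final amount 10 nM · Technique – LANCE TR-FRET, Eu antibody, ULight-streptavidin, EDTA, ex 340 nm, em 618/671 nm · Medium – HEPES buffer, pH 7.5, plus ascorbate · Incubation – enzyme reaction 30 min, then detection 60 min, both room temperature · Reagent – H3K9me3 peptide with Fe(II)/2OG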
IDH1 R132H inh = IDH1 R132H (human) inhibition; O75874; IDH1 R132H reductase, diaphorase/resazurin fluorescence, 60 min; inhibition, % at 10 µM; 70,000 tested, 0.18% active; in the data active = inhibition above about 34%; inconclusive = no clear call, values can overlap the other calls; inactive = below about 11%;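 note: 0% = DMSO and 100% = no enzyme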
Target sequence (O75874 whole entry R132H): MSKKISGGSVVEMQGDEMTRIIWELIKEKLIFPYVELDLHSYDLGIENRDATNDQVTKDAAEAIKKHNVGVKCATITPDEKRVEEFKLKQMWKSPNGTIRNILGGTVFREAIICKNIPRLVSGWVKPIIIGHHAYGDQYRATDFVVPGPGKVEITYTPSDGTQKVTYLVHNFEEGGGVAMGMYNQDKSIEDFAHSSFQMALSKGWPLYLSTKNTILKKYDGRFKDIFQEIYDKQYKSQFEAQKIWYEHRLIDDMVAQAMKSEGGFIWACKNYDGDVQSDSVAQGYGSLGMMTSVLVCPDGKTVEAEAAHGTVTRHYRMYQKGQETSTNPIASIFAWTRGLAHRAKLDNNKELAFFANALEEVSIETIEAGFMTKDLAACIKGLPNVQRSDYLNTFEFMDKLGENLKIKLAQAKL
Pf Dd2 growth = P. falciparum Dd2 growth inhibition. SYBR Green, 72 h; hits give low values. activity change, % at 10 µM. 94,000 tested, 2.3% active; in the data active = activity change below about -80%; inconclusive = no clear call, values can overlap the other calls
T cruzi growth-1 = T. cruzi proliferation inhibition; 77,000 tested, 5.9% active; T. cruzi beta-gal in NIH3T3, GalScreen luminescence, 90 h; AID 624255; inhibition, % at 8.34 µM;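 active = mean inhibition above about 93%, with at least 55% of replicates each passing it, limit read from the data, passing the limit was not always enough; inconclusive = only one of those two conditions holds; inactive = neither condition holds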
T cruzi growth-2 = inhibitors of T. cruzi proliferation; shares compounds with T cruzi growth-1; T. cruzi beta-gal in NIH3T3, GalScreen luminescence, 90 h; inhibition, % at 8.35 µM; 5,600 tested, 72% active; AID 651739;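 active = mean replicate inhibition above about 95% and at least 55% of replicates individually reaching it, limit read from the data; inconclusive = only one of the two criteria is met; inactive = neither criterion is met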
T cruzi growth-3 = inhibitors of T. cruzi proliferation; shares compounds with T cruzi growth-1; T. cruzi beta-gal in NIH3T3, GalScreen luminescence, 90 h; inhibition, % at 2.09 µM; 5,600 tested, 21% active;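 active = mean inhibition above about 95%, with at least 55% of replicates also reaching it, limit read from the data; inconclusive = meets just one of the two conditions; inactive = meets neither condition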;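 note: plate controls were neutral control median for no effect and positive control median for full effect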
3T3 cytotox = kills mouse NIH/3T3 fibroblasts; cytotoxicity (signal decrease), % at 8.35 µM; 5,600 tested, 14% active; shares compounds with T cruzi growth-1; NIH/3T3 viability, CellTiter-Glo ATP luminescence, 90 h;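 active = mean signal decrease across replicates above about 35% based on untreated-well scatter, with enough replicates individually passing, limit read from the data; inconclusive = no rule stated though some were filed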;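 note: 0% = median of neutral control wells and 100% = median of positive control wells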
NIH3T3 tox 2 = cytotoxicity in mouse NIH/3T3 fibroblasts | inhibition, % at 24.9 µM | shares compounds with T cruzi growth-1 | 5,600 tested, 56% active | AID 651744 | NIH/3T3 viability, CellTiter-Glo ATP luminescence, 90 h;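 active = mean loss of cell viability signal at or above a set limit, and enough replicates individually reaching it; inconclusive = meets only the mean limit or only the replicate share; inactive = meets neither condition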;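 note: 0% = median of neutral control wells and 100% = median of positive control wells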
* hit, by the source's call; ? = inconclusive; / = not tested or not shown.

SMILES	GASC1 inh	IDH1 R132H inh	Pf Dd2 growth	T cruzi growth-1	T cruzi growth-2	T cruzi growth-3	3T3 cytotox	NIH3T3 tox 2
Cc1ccc(S(=O)(=O)Nc2ccc3c(c2)C(=O)N([C@@H](C)CO)C[C@H](C)[C@@H](CN(C)S(=O)(=O)c2ccccc2)OCCCC[C@H](C)O3)cc1	0	/	-64	102*	109*	78	7	-7
CC(=O)NC[C@@H]1[C@@H](c2ccc(-c3ccccc3)cc2)[C@H](CO)N1C(=O)C1CC1	0	/	4	99*	4	-9	-7	-10
C[C@H]1CCCCO[C@H](CN(C)C(=O)C2CCCCC2)[C@@H](C)CN([C@@H](C)CO)C(=O)c2cc(NC(=O)Nc3cccc4ccccc34)ccc2O1	-3	/	-75	?	98*	104*	9	29
Cc1ccc(NC(=O)CCCC(=O)Nc2ccc(C)c(C)c2)cc1C	/	0	/	/	/	/	/	/
O=C(CCCCCC(=O)N/N=C/c1ccc(F)cc1)NO	/	0	/	/	/	/	/	/
Cc1ccc(S(=O)(=O)N(C)C[C@H]2OCCCC[C@H](C)Oc3ccc(NC(=O)Nc4ccccc4)cc3C(=O)N([C@@H](C)CO)C[C@@H]2C)cc1	6	1	-83*	111*	101*	107*	-24	3
C[C@@H]1CCCCO[C@H](CN(C)C(=O)CCC(F)(F)F)[C@H](C)CN([C@@H](C)CO)C(=O)c2cc(NS(=O)(=O)c3ccc(Cl)cc3)ccc2O1	/	0	-2	104*	103*	68	11	72*
C[C@H]1CN([C@@H](C)CO)S(=O)(=O)c2ccc(C#CC3CC3)cc2O[C@@H]1CN(C)C(=O)C1CCCCC1	1	/	-36	111*	106*	92	11	45*
C[C@H]1CN([C@@H](C)CO)C(=O)c2cc(NS(=O)(=O)c3cn(C)cn3)ccc2O[C@@H]1CN(C)Cc1ccc(C(=O)Nc2ccccc2N)cc1	-1	0	22	?	65	8	6	-8
C[C@H](CO)N1C[C@H](C)[C@H](CN(C)Cc2ccc3c(c2)OCO3)OCCCC[C@H](C)Oc2ccc(NC(=O)Nc3ccc(C(F)(F)F)cc3)cc2C1=O	0	/	-71	?	104*	113*	124*	104*
Cc1ccc(S(=O)(=O)N(C)C[C@H]2Oc3cc(C4=CCCC4)ccc3S(=O)(=O)N([C@H](C)CO)C[C@H]2C)cc1	2	0	-22	/	/	/	/	/
C[C@H]1CN([C@@H](C)CO)C(=O)c2cc(C#Cc3ccccc3)cnc2O[C@@H]1CN(C)CC1CCOCC1	1	-1	-2	14	/	/	/	/
C[C@@H]1CCCCO[C@H](CN(C)Cc2ccc(Cl)c(Cl)c2)[C@@H](C)CN([C@H](C)CO)C(=O)c2cc(NC(=O)Nc3ccc4c(c3)OCO4)ccc2O1	1	/	8	103*	107*	105*	25	13
O=C(CN1CCOCC1)N1CCCCN2[C@@H](CO)[C@@H](c3ccc(C#Cc4ccccc4)cc3)[C@@H]2C1	1	/	4	98*	92	59	28	103*
COc1cccc(-c2ccc3c(c2)O[C@@H](CN(C)Cc2cccnc2)[C@H](C)CN([C@@H](C)CO)S3(=O)=O)c1	2	0	-56	112*	92	104*	48*	88*
Cc1cccc(NC(=O)CSc2nnc(-c3ccc(Cl)cc3)n2-c2cccc(C)c2)c1	/	0	/	/	/	/	/	/
C[C@H](CO)N1C[C@H](C)[C@@H](CN(C)Cc2ccc(C(=O)Nc3ccccc3N)cc2)Oc2ccc(NC(=O)Nc3ccc(F)cc3)cc2C1=O	0	/	?	38	/	/	/	/
Cc1cc(I)cnc1NC(=O)COc1ccc([N+](=O)[O-])cc1	/	0	/	/	/	/	/	/
C[C@H](CO)N1C[C@H](C)[C@@H](CN(C)C(=O)Nc2ccc(C(F)(F)F)cc2)OCCCC[C@H](C)Oc2ccc(NS(=O)(=O)c3ccc(Cl)cc3)cc2C1=O	-2	6	-75	92	/	/	/	/
C[C@H](CO)N1C[C@H](C)[C@H](CN(C)S(=O)(=O)c2ccccc2C#N)OCc2ccccc2-c2c(n(C)c3ccccc23)C1=O	0	/	-43	108*	?	59	16	46*
C[C@@H]1CCCCO[C@@H](CN(C)Cc2ccc(Cl)c(Cl)c2)[C@@H](C)CN([C@@H](C)CO)C(=O)c2cc(NC(=O)Nc3ccc(F)cc3)ccc2O1	0	/	-52	109*	?	109*	4	27
C[C@H]1CCCCO[C@@H](CN(C)C(=O)c2ccccc2)[C@@H](C)CN([C@@H](C)CO)C(=O)c2cc(NC(=O)Nc3ccc(F)cc3)ccc2O1	-3	1	-68	?	115*	12	3	15
C[C@@H]1CCCCO[C@H](CN(C)S(=O)(=O)c2ccc(Cl)cc2)[C@H](C)CN([C@@H](C)CO)C(=O)c2cc(NC(=O)c3ccccc3)ccc2O1	0	2	-74	101	/	/	/	/
N#C[C@@H]1[C@@H](c2ccc(-c3ccc(F)cc3)cc2)[C@@H](CO)N1S(=O)(=O)Cc1ccccc1	-2	/	-31	99*	97*	94	13	102*
COc1ccc2c3c(n(C)c2c1)[C@H](CO)N(Cc1cc(F)ccc1F)CC31CCN(C(=O)C2CC2)CC1	1	/	?	/	/	/	/	/
Cc1ccc(S(=O)(=O)Nc2ccc3c(c2)C(=O)N([C@H](C)CO)C[C@H](C)[C@H](CN(C)C(=O)NC2CCCCC2)OCCCC[C@H](C)O3)cc1	-3	/	-42	118*	105*	27	-31	7
CCC(=O)N1CCCCN2[C@H](C1)[C@H](c1ccc(-c3cccnc3)cc1)[C@@H]2CO	-1	/	-78	113*	34	0	6	-9
COc1cccc(S(=O)(=O)N2CC[C@@H]3[C@H]2c2cc(C#Cc4cccnc4)ccc2N[C@@H]3CO)c1	-1	/	-11	?	107*	86	14	43*
O=C(CSc1ncnc2scc(-c3ccc(Cl)cc3)c12)Nc1ccc2c(c1)OCCO2	/	0	/	/	/	/	/	/
